This is a sample that favours compounds with a hit; in the whole collection about 2.4% have one here.
miR122 inh: miR-122 inhibition in Huh7 cells; Huh7 miR-122 Renilla luciferase sensor, 48 h; neutral wells = 0, positive control = 100; AID 602342; hit rate 0.3% among 340,000; activation (reporter increase), % at 12.5 µM;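 active = mean replicate activation score at least 90 and every replicate individually at or above 90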;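 note: higher luciferase means less miR-122 activity so hits act as miR-122 inhibitors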
Cneo AK release: causes C. neoformans cell lysis; hit rate 0.2% among 360,000; adenylate kinase release luminescence, 4 h; normalised: neutral wells 0, clomiphene wells 100; AID 651654; lysis activity, % at 15 µM;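 active = mean lysis activity across replicates of at least 80%, whatever share of replicates individually reach that level; inactive = mean lysis activity below 80%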
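Schedule: static 4 h at 37 °C with compound, 1 h detection; system: C. neoformans cells; benchmarks: Clomiphene as positive control; buffer or medium: fresh YPD medium; measure: luminescence rise reflecting yeast cell lysis; measured by: luminescent adenylate kinase detection reagent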
HIV Env fusion: inhibitors of HIV Env-mediated cell fusion. HeLa-JRFL Env/CEM21 cell fusion, luciferase. inhibition, % at 12.3 µM. hit rate 1.1% among 360,000. AID 651610;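 active = mean replicate inhibition score of at least 50 and every replicate individually at or above 50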;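 note: 0% = plate neutral controls and 100% = maraviroc near 300 nM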
Rtt109 Vps75: inhibitors of Candida albicans Rtt109/Vps75 histone acetyltransferase; Q5AAJ8; hit rate 0.16% among 330,000; purified Rtt109/Vps75, ThioGlo CoA-SH fluorescence, 4 h; inhibition, % at 34.9 µM;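 active = inhibition of at least 50% in every replicate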
Target sequence (Q5AAJ8 whole entry, looked up): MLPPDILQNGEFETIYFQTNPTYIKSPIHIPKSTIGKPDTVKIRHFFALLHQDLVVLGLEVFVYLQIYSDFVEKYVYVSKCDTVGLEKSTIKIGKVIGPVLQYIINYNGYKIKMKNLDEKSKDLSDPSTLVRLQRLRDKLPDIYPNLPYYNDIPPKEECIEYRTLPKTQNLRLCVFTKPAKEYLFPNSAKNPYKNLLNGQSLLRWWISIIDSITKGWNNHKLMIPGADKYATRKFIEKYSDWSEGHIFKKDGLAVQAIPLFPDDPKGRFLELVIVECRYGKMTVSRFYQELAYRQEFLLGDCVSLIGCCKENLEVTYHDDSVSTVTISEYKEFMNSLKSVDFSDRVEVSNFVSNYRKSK
dFosB activator: activators of mouse delta FosB homodimer | P13346 | purified delta FosB, TAMRA-CDK5 oligo fluorescence polarization; percent of positive-control signal above neutral wells | activation, % at 25 µM | hit rate 0.99% among 340,000 | AID 493131;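 active = mean activation above about 17%, with every replicate also reaching it, limit read from the data, passing the limit was not always enough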
Target sequence (P13346 whole entry, looked up): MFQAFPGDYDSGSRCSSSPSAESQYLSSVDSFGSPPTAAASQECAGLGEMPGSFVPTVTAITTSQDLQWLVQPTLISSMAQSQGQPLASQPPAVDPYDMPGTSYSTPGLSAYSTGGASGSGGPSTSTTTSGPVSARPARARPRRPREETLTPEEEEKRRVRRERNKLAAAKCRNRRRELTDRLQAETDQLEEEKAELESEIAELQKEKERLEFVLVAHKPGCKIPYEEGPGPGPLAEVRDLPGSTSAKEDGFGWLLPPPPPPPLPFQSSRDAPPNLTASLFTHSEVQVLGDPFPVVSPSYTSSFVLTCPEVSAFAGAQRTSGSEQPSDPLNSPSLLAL
GSIS activator: primary screen for activators of insulin secretion dependent on glucose, INS-1E cells, GLuc reporter luminescence; INS-1E GLuc reporter insulin secretion, 2-3 h; activation, % at 16.6 µM; hit rate 0.61% among 370,000; AID 743287;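 active = lowest replicate activation of at least 40%, so every replicate reaches that level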;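 note: 0% = median of neutral control wells and 100% = median of IBMX positive control wells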
The depositor's hits bear a star; nt = no result shown; ! = not active in a repeat; [ ] = dose if it differs, or a comment.

SMILES	miR122 inh	Cneo AK release	HIV Env fusion	Rtt109 Vps75	dFosB activator	GSIS activator
CC1CCC(C(C)C)C(OC(=O)Cn2nnc3c(cnn3-c3ccccc3)c2=O)C1 (stereo not given)	18.1	-3.5	1.8	-7.0	-13.4	5.3
C[C@H]1CN([C@@H](C)CO)C(=O)Cc2cc(NC(=O)Cn3cnnn3)ccc2O[C@H]1CN(C)Cc1ccc(C(=O)Nc2ccccc2N)cc1	nt	nt	nt	nt	nt	6.0
O=c1c2ccc(Cl)cc2[nH]c(=S)n1CCC1=CCCCC1	nt	nt	-401.8	-2.5	-3.3	165.7*
COc1cccc(C(=O)N2CCN(C(=O)c3cccc4ccccc34)CC2)c1OC	-0.2	0.9	nt	0.3	-10.4	-9.2
Cc1nnc(NC(=O)C2CCCCC2)s1	-12.4	0.8	65.3*	-5.1	6.4	nt
Cc1cnc(C)c(Nc2nc(C(N)Cc3ccccc3)cs2)n1 (stereo not given)	-2.7	2.9	-27.4	nt	nt	4.6
COc1ccc(NC(=O)Nc2ccc3c(c2)C(=O)N([C@@H](C)CO)C[C@H](C)[C@H](CN(C)CC2CCCCC2)OCCCC[C@H](C)O3)cc1	2.2[16.7 µM]	3.0	55.4*[16.7 µM]	nt	nt	-9.2
COc1ccc(C)cc1S(=O)(=O)NC1CCCC1	169.7*	1.2	nt	-13.7	-3.4	nt
CC(C)NC(=O)Nc1ccc2c(c1)CC(=O)N([C@H](C)CO)C[C@H](C)[C@H](CN(C)S(=O)(=O)c1cccs1)O2	30.1[16.7 µM]	-11.9	60.5*[16.7 µM]	nt	nt	-11.4
CC(C)COc1ccc(Br)cc1CNC(C)(C)C	nt	nt	13.9	3.9	-2.9	50.6*
CN(C)c1ccc(/C=C/c2cc[n+](C)cc2)cc1	nt	nt	nt	4.1	32.1*	nt
COc1ccc(Nc2nc(N3CCCCC3)c3ccccc3n2)cc1	1.3	1.2	nt	4.7	2.6	nt
Cc1sc2nc(C(C)C)nc(SCC(=O)N3CCN(C(=O)c4ccco4)CC3)c2c1C	-4.5	5.3	62.0*	11.1	-13.8	nt
O=C(Cc1cccs1)Nc1ccc(S(=O)(=O)N2CCCCC2)cc1	131.7*	0.3	nt	10.9	-8.8	nt
O=C(Nc1ccc(Cl)cc1)N[C@@H]1CC[C@H](CCn2cc(Cc3ccccc3)nn2)O[C@H]1CO	nt	-3.8	-1.1[16.7 µM]	nt	nt	-4.4
COc1ccc2c3c([nH]c2c1)[C@@H](CO)N(C(=O)Nc1ccc(F)cc1)CC31CN(Cc2ccccc2OC)C1	nt	nt	nt	nt	nt	-12.7
COCCNC(=O)C[C@H]1C=C[C@@H](NS(=O)(=O)c2ccc(C)cc2)[C@H](CO)O1	nt	93.1*	-7.3[16.7 µM]	nt	nt	-9.2
Cc1nn(C)c(Cl)c1NC(=O)OCc1ccc(Cl)cc1Cl	-16.2	-1.2	73.4*	4.9	-3.4	nt
CC[n+]1c(/C=C/c2ccc(N(C)C)cc2)ccc2ccccc21	nt	nt	14.3	13.0	53.5*	-36.5
COc1ccc(/C=N/N(C(C)=O)c2nc(-c3ccc(C)cc3)cs2)cc1	-1.8	9.6	-32.9	-30.9	2.8	146.4*
Cc1ccc(C(O)(C(=O)NN(C(=O)c2ccccc2)c2ccccc2)c2ccc(C)cc2)cc1	nt	nt	-26.4	-12.6	3.2	nt
O=C(CN1CCOCC1)N[C@@H]1CC[C@@H](CCNC(=O)C2CCC2)O[C@H]1CO	1.6[16.7 µM]	9.8	1.8[16.7 µM]	nt	nt	3.1
CCOC(=O)c1ccc(NC(=S)Nc2cccc(C)n2)cc1	11.4	8.3	10.3	-12.1	-6.1	48.3*
O=C(Nc1ccc(Cl)c(C(F)(F)F)c1)[C@@H]1CC=C[C@@H]2CCN(Cc3ccccc3)C(=O)[C@@H]21	2.1	1.7	64.1*	0.1	-3.3	5.6
COCCNC(=O)C[C@@H]1CC[C@@H]2[C@H](COc3ccc(NC(C)=O)cc3C(=O)N2C)O1	8.3[16.7 µM]	-6.3	-1.8[16.7 µM]	nt	nt	1.7
SMILES	miR122 inh	Cneo AK release	HIV Env fusion	Rtt109 Vps75	dFosB activator	GSIS activator
C[C@@H]1CN([C@@H](C)CO)S(=O)(=O)c2ccc(C#Cc3ccccc3)cc2O[C@H]1CN(C)C	-5.0[16.7 µM]	3.6	13.3[16.7 µM]	nt	nt	-17.5
CCSc1ccc(-c2nn(-c3ccccc3)cc2/C=C(/C#N)C(=O)NCCCOC)cc1	nt	nt	-3.5	-8.1	-6.8	63.9*
CN1/C(=C\C(=O)COC(=O)c2nccnc2N)C(C)(C)c2ccccc21	nt	-9.6	58.5*	12.3	-5.4	-60.7
N#Cc1ccc(-c2ccc3c(c2)[C@@H]2[C@@H](CCN2C(=O)Cc2ccccc2)[C@@H](CO)N3)cc1	13.8[16.7 µM]	89.3*	nt	nt	nt	8.0
C[C@H](CO)N1C[C@H](C)[C@H](CN(C)C(=O)c2ccccc2)OCCCC[C@H](C)Oc2ccc(NC(=O)Nc3ccc4c(c3)OCO4)cc2C1=O	2.6[16.7 µM]	-1.9	60.9*[16.7 µM]	nt	nt	-8.8
COc1ccc(-c2c(C)nn3c(C(F)(F)F)cc(C)nc23)cc1	-4.5	2.2	87.1*	nt	nt	nt
CNC[C@H]1Oc2ccc(N)cc2CC(=O)N(C)C[C@@H]1C	nt	nt	nt	nt	nt	4.2
Cc1cc(N/N=C/c2ccccc2Br)nc2ccccc12	nt	nt	-44.0	-11.0	6.1	25.5
COc1ccccc1N1CCN(C(=S)Nc2ccc(S(=O)(=O)N3CCOCC3)cc2)CC1	nt	nt	36.0	nt	-9.6	-33.7
COc1ccc(CCN2C(=O)c3[nH]nc(-c4ccccc4O)c3C2c2cccc(O)c2)cc1OC (stereo not given)	1.1	nt	75.5*	31.7	-6.6	4.2
CCOC(=O)/C(C#N)=C/c1c(N2CCCCCC2)nc2ccccn2c1=O	1.5	-1.3	-5.3	4.6	-13.0	-0.9
C[C@@H]1CCCCO[C@@H](CN(C)S(=O)(=O)c2ccc(Cl)cc2)[C@H](C)CN([C@@H](C)CO)C(=O)c2cc(NC(=O)c3ccncc3)ccc2O1	3.6[16.7 µM]	-0.4	6.1[16.7 µM]	nt	nt	-9.8
Fc1ccc(Nc2nc(NCc3ccco3)c3ccccc3n2)cc1	2.9	6.2	13.8	-1.6	52.7*	-2.9
COc1ccccc1C#Cc1ccc([C@H]2[C@H](C#N)N(C(=O)C3CCCC3)[C@H]2CO)cc1	nt	nt	74.3*[16.7 µM]	nt	nt	-13.8
Cc1onc(-c2ccccc2)c1C(=O)NC(=S)NNC(=O)c1ccc(O)cc1	nt	nt	68.8*	13.8	-3.9	0.4
CCOC(=O)N(C)C[C@H]1OCc2ccccc2-c2ccccc2C(=O)N([C@@H](C)CO)C[C@H]1C	nt	-4.6	nt	nt	nt	3.9
CN(C)C(=O)[C@@]1(Cc2ccccc2N=[N+]=[N-])N=C(c2ccc(OCCCO)cc2)O[C@H]1c1ccccc1N=[N+]=[N-]	nt	14.7	8.3[16.7 µM]	nt	nt	nt
